Screening results as filed in PubChem BioAssay.
PLC-gamma1 inh: blocks human PLC-gamma1 enzyme activity; P19174; purified PLC-gamma1, fluorogenic substrate, fluorescence; inhibition, % at 12.2 µM; actives 0.84% (n = 370,000); AID 720700; in the data active means inhibition above about 9.5%
ARFGAP1 inh: inhibits rat ARF GTPase activating protein 1. actives 0.26% (n = 360,000). inhibition, % at 16.5 µM. Arfgap1-stimulated ARF1 GTP hydrolysis, GDP FP detection. Q62848;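 active means inhibition above a per-plate limit, mean inhibition of low control wells plus 3 SD, cut at about 25% in these data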
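Assay system: purified rat His6-Arfgap1 residues 1-136 (GAP domain); Reagent: human Δ17 ARF1 bound to GTP; Dosing: 16.5 µM single point, 1.26% DMSO; Times: GTP hydrolysis reaction 2 h at 25 °C; Signal: FP, GDP Alexa 633 tracer displaced from anti-GDP antibody, 620/688 nm; Measure: % inhibition from polarization.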
PLC-beta3 inh: blocks human PLC-beta3 enzyme activity; Q01970; Purified PLC-beta3, fluorogenic substrate, fluorescence; inhibition, % at 12.2 µM; actives 0.18% (n = 370,000); AID 720704; in the data active means inhibition above about 11%
sPLA2-III inh: Inhibits HGIII-sPLA2 liposome hydrolysis, primary screen. Q9NZ20. QFRET BODIPY PC-A2 liposome hydrolysis, fluorescence. inhibition, % at 12.2 µM. actives 0.56% (n = 370,000). AID 743126;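 active means inhibition above mean plus 3 SD of compounds lying within the high and low control bounds, cut at about 19% in these data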
Target sequence (Q9NZ20 whole entry, looked up): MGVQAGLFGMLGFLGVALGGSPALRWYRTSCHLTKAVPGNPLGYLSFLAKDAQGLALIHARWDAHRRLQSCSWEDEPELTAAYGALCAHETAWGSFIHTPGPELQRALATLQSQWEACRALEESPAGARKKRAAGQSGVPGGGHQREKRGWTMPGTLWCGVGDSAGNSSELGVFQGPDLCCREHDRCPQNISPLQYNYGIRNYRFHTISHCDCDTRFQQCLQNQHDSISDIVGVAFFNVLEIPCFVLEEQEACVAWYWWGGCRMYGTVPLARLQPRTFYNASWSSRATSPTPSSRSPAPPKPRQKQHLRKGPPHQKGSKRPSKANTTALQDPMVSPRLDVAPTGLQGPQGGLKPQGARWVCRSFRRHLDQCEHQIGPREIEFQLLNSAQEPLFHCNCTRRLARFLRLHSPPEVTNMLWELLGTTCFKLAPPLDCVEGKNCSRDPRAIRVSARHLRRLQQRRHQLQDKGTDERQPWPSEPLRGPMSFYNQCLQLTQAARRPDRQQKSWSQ
ASAP1 GAP inh: ASAP1 ArfGAP inhibition. actives 0.19% (n = 360,000). AID 624377. inhibition, % at 16.5 µM. Q9ULH1. ASAP1-stimulated ARF1 GTP hydrolysis, GDP FP detection; in the data active means inhibition above about 25%
sPLA2 confirm: human GIII-sPLA2 inhibition, confirmation; recombinant hGIII-sPLA2, BODIPY PC-A2 QFRET fluorescence; shares compounds with sPLA2-III inh; actives 34% (n = 2,000); inhibition, % at 12.2 µM;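 active means mean inhibition across triplicates above the hit cutoff set in the earlier primary screen, cut at about 19% in these data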
535nm interf: counter-screen for HGIII-sPLA2 inhibitors: 535nm fluorescence interference; shares compounds with sPLA2-III inh; BODIPY FL product fluorescence interference, QFRET; inhibition, % at 12.2 µM; actives 8.5% (n = 2,000); AID 743282;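 active means average inhibition above the solvent-only control mean plus 3 SD, cut at about 6% in these data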
BODIPY interf DR: 535nm optical interference dose response, HGIII-sPLA2 counter-screen; shares compounds with sPLA2-III inh; BODIPY FL product fluorescence interference, cell-free; IC50, µM; 240 tested, under 10 active; AID 743455;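 active means IC50 at or below 10 µM; inactive means IC50 above 10 µM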
A number is an active result; n = inactive; x = no result shown; ! = not confirmed by another sample. In the library only some 1.9% were active in any assay of this set; here they are far more common.

SMILES	PLC-gamma1 inh	ARFGAP1 inh	PLC-beta3 inh	sPLA2-III inh	ASAP1 GAP inh	sPLA2 confirm	535nm interf	others
COc1cc(CC(C)N)c(OC)cc1I (centres undefined)	n	n	n	24!	n	n	n
CCC(C)N1C(=O)/C(=C\c2ccc(N3CCCCCC3)cc2)C(=O)NC1=S (centres undefined)	n	n	n	n	n	x	x
CCC(C)N1C(=O)/C(=C\c2cc3c4c(c2)CCCN4CCC3)C(=O)NC1=S (centres undefined)	n	n	n	22	n	33	n	BODIPY interf DR=n
CCCOC(=O)c1ccc(-[n+]2c(-c3ccccc3)cc(-c3ccccc3)cc2-c2ccccc2)cc1	n	n	n	26	n	n	n
Nc1cncc(C(=O)O)c1	n	n	n	21!	n	n	n
O=C1CCCN1C(=O)c1cncc(Br)c1	n	n	n	n	n	x	x
COc1ccccc1Sc1ccccc1CC(C)N (centres undefined)	n	n	n	n	n	x	x
CN(C)c1ccc(/C=C/[N+](=O)[O-])cc1	n	n	n	23	n	n	n
